ChEMBL document CHEMBL1127825, “Synthesis and in vitro evaluation of 9-anilino-3,6-diaminoacridines active against a multidrug-resistant strain of the malaria parasite Plasmodium falciparum” (J Med Chem, 1994)
In brackets after ≈: the same amount, converted by molar mass.

Columns and labels:
Jurkat = test: Concentration required to reduce growth of human jurkat leukemia cells to 50% of control cultures, determined using a 72 hr continuous exposure; format: functional, cell-based
Summary of the method: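 Human Jurkat leukemia cells given continuous drug exposure for 72 h, then counted on a hemocytometer. IC50 is the concentration that cuts cell growth to 50% of untreated controls. Values are means of at least two independent determinations, with variation typically ±15%.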

Plasmodium falciparum [1] = test: Inhibitory concentration IC50 against Plasmodium falciparum K1 by [3H]hypoxanthine uptake over 24 hr; format: functional, organism-based
Summary of the method: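 K1 strain of P. falciparum (chloroquine- and pyrimethamine-resistant) in infected erythrocyte suspensions at 0.5% initial parasitemia, exposed to drug for 24 h at 37 °C. Read-out is [3H]hypoxanthine incorporation into parasites. IC50 is the concentration giving 50% inhibition relative to untreated controls.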

[2] = In vitro therapeutic index value is the ratio between IC50 values of [J] and [P]; format: cell-based; conditions: human, Jurkat cells; read-out: TI
[3] = molecular target: T1, DNA topoisomerase 2 (Plasmodium falciparum K1) (UniProt P41001); test: Minimum inhibitory concentration required to completely inhibit topoisomerase II activity from Plasmodium falciparum was determined using P4 DNA […] assay
T1 sequence (whole entry): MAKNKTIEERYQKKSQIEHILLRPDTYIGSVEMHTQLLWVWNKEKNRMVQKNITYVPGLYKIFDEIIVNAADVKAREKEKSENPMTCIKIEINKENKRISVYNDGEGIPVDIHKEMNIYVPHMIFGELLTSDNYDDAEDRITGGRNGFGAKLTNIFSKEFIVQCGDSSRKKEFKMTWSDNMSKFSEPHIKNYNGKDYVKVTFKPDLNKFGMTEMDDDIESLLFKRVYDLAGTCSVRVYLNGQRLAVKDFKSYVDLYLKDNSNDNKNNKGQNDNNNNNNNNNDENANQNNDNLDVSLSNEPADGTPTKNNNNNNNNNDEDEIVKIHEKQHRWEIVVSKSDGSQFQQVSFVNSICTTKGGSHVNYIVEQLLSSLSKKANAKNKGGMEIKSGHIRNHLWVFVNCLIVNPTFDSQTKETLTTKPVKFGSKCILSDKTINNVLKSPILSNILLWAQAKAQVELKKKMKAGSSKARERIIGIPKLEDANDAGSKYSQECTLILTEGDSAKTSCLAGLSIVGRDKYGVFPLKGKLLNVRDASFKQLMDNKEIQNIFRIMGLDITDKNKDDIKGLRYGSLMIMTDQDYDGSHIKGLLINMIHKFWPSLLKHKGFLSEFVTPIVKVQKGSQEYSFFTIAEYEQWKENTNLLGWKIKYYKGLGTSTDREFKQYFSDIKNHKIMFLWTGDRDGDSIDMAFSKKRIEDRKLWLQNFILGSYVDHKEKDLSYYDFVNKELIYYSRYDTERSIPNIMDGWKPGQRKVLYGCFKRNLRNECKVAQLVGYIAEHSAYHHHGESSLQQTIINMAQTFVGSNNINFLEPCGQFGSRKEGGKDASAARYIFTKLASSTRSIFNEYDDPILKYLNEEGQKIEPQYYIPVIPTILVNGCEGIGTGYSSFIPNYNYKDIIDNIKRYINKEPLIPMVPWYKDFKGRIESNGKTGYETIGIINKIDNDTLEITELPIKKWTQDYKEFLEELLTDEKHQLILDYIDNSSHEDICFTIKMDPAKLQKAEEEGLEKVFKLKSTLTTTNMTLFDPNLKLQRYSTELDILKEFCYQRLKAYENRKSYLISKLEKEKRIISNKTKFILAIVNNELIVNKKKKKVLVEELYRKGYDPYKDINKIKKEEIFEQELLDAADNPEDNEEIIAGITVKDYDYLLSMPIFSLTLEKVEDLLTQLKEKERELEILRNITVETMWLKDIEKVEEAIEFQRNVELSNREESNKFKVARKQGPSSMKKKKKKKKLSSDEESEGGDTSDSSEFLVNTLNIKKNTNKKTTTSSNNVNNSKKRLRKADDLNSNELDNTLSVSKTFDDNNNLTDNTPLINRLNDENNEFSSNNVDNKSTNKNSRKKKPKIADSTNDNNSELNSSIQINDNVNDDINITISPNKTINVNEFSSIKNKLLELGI

[4] = molecular target: DNA topoisomerase II (Homo sapiens) (UniProt P11388+Q02880); test: Minimum inhibitory concentration required to completely inhibit topoisomerase II activity from jurkat human leukemia cells was determined using P4 DNA unknotting assay
Summary of the method: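 Enzyme is a partially purified topoisomerase II extract from midlog Jurkat cells, made by sonication in Tris pH 8/KCl/MgCl2/EGTA buffer with protease inhibitors, then PEG/KCl precipitation. Extract is diluted to a set P4 DNA unknotting activity. Proteinase K method scores unknotting and linearization of phage P4 DNA on 0.7% agarose gels stained with ethidium bromide. MIC is the concentration giving complete inhibition.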

Plasmodium falciparum [5] = test: Inhibitory concentration against Plasmodium falciparum W2 infected erythrocytes; format: functional, organism-based
Plasmodium falciparum [6] = test: Inhibitory concentration against Plasmodium falciparum D6 infected erythrocytes; format: functional, organism-based
Plasmodium falciparum [7] = test: Inhibitory concentration against Plasmodium falciparum K1 infected erythrocytes; format: functional, organism-based
Summary of the method: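 Chloroquine- and pyrimethamine-resistant K1 strain in infected erythrocyte suspensions (0.5% initial parasitemia), exposed to drug for 24 h at 37 °C. Read-out: [3H]hypoxanthine incorporation into parasites. IC50 in μM is the concentration that reduces incorporation to 50% of untreated controls.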

SMILES	IC50 (Jurkat)	IC50 (Plasmodium falciparum [1])	MIC [3]	MIC [4]	selectivity ratio [2]	IC50 (Plasmodium falciparum [5])	IC50 (Plasmodium falciparum [6])	IC50 (Plasmodium falciparum [7])
CS(=O)(=O)Nc1ccc(Nc2c3ccccc3nc3cc(N)ccc23)cc1	2 µM	3 µM	–	–	0.7	–	–	–
Cc1ccc(Nc2c3ccc(N)cc3nc3cc(N)ccc23)cc1	3 µM	0.15 µM	–	–	20	–	–	–
CNC(=O)c1ccc(Nc2c3ccc(N)cc3nc3cc(N)ccc23)cc1	> 20 µM	0.04 µM	–	–	> 500	–	–	–
CN(C)S(=O)(=O)c1ccc(Nc2c3ccc(N)cc3nc3cc(N)ccc23)cc1	5 µM	0.16 µM	–	–	31	–	–	–
COc1ccc(Nc2c3ccc(N)cc3nc3cc(N)ccc23)cc1	4 µM	0.15 µM	6 µM (≈ 1.98 µg/mL)	20 µM (≈ 6.61 µg/mL)	27	–	–	–
NC(=O)c1ccc(Nc2c3ccc(N)cc3nc3cc(N)ccc23)cc1	> 20 µM	0.07 µM	6 µM (≈ 2.06 µg/mL)	20 µM (≈ 6.87 µg/mL)	> 285	–	–	–
C[C@@H]1CC[C@H]2[C@@H](C)C(=O)O[C@@H]3O[C@@]4(C)CC[C@@H]1[C@]32OO4 [ARTEMISININ]	–	–	–	–	–	0.012 µM	0.013 µM	–
CN(C)c1ccc(Nc2c3ccccc3nc3ccccc23)cc1	< 1 µM	0.47 µM	–	–	< 2	–	–	–
CNc1ccc(Nc2c3ccc(N)cc3nc3cc(N)ccc23)cc1	11.5 µM	0.16 µM	–	–	72	–	–	–
CN(C)c1ccc2c(Nc3ccccc3)c3ccc(N(C)C)cc3nc2c1	1.4 µM	2.4 µM	–	–	0.6	–	–	–
CN(C)c1ccc(Nc2c3ccc(N)cc3nc3cc(N)ccc23)cc1	6 µM	0.034 µM	12.5 µM (≈ 4.29 µg/mL)	20 µM (≈ 6.87 µg/mL)	176	0.118 µM	0.063 µM	0.034 µM
CN(C)c1ccc(Nc2c3ccccc3nc3cc(N)ccc23)cc1	< 1 µM	0.29 µM	–	–	< 3.5	–	–	–
COc1cc(N=c2c3ccccc3[nH]c3cc(N)ccc23)ccc1NS(C)(=O)=O	< 1 µM	2.7 µM	–	–	< 0.4	–	–	–
CN(C)Cc1ccc(Nc2c3ccc(Cl)cc3nc3cc(Cl)ccc23)cc1	5 µM	0.25 µM	–	–	20	–	–	–
Nc1ccc2c(Nc3ccc(S(=O)(=O)N4CCCCC4)cc3)c3ccc(N)cc3nc2c1	14 µM	1.4 µM	–	–	10	–	–	–
CS(=O)(=O)Nc1ccc(Nc2c3ccc(N)cc3nc3cc(N)ccc23)cc1	1 µM	0.03 µM	6 µM (≈ 2.36 µg/mL)	10 µM (≈ 3.93 µg/mL)	33	–	–	–
[N-]=[N+]=Nc1ccc2c(Nc3ccc(S(N)(=O)=O)cc3)c3ccc(N=[N+]=[N-])cc3nc2c1	2.5 µM	0.03 µM	–	–	83	–	–	–
COc1cc(NS(C)(=O)=O)ccc1Nc1c2ccccc2nc2ccccc12 [AMSACRINE]	< 1 µM	0.6 µM	–	–	< 1.5	–	–	–
COc1cc(Nc2c3ccccc3nc3ccccc23)ccc1NS(C)(=O)=O [o-Amsacrine]	10 µM	26 µM	–	–	0.4	–	–	–
COc1ccc2c(Nc3ccc(S(N)(=O)=O)cc3)c3ccc(OC)cc3nc2c1	3.1 µM	> 10 µM	> 100 µM	> 100 µM	< 3.2	–	–	–
COc1cc(Nc2c3ccc(N)cc3nc3cc(N)ccc23)ccc1NS(C)(=O)=O	8.5 µM	0.5 µM	–	–	17	–	–	–
Nc1ccc2c(Nc3ccc(O)cc3)c3ccc(N)cc3nc2c1	10 µM	0.05 µM	6 µM (≈ 1.9 µg/mL)	20 µM (≈ 6.33 µg/mL)	200	–	–	–

Further lines, with some results ahead:

IC50 (Jurkat)	IC50 (Plasmodium falciparum [1])	MIC [3]	MIC [4]	SMILES	selectivity ratio [2]	IC50 (Plasmodium falciparum [5])	IC50 (Plasmodium falciparum [6])	IC50 (Plasmodium falciparum [7])
0.5 µM	0.32 µM	–	–	CNc1ccc(Nc2c3ccccc3nc3cc(N)ccc23)cc1	1.6	–	–	–
0.75 µM	1.5 µM	–	–	Nc1ccc(Nc2c3ccccc3nc3ccccc23)cc1	0.5	–	–	–
7.5 µM	0.15 µM	–	–	CN(C)Cc1ccc(Nc2c3ccccc3nc3ccccc23)cc1	50	–	–	–
15 µM	0.025 µM	10 µM (≈ 3.15 µg/mL)	20 µM (≈ 6.31 µg/mL)	Nc1ccc(Nc2c3ccc(N)cc3nc3cc(N)ccc23)cc1	600	0.037 µM	0.033 µM	0.025 µM
20 µM	0.02 µM	6 µM (≈ 2.28 µg/mL)	20 µM (≈ 7.59 µg/mL)	Nc1ccc2c(=Nc3ccc(S(N)(=O)=O)cc3)c3ccc(N)cc3[nH]c2c1	1000	–	–	–
> 20 µM	> 10 µM	100 µM (≈ 41.8 µg/mL)	> 100 µM	NS(=O)(=O)c1ccc(Nc2c3ccc(Cl)cc3nc3cc(Cl)ccc23)cc1	–	–	–	–
2 µM	0.014 µM	25 µM (≈ 9.84 µg/mL)	20 µM (≈ 7.87 µg/mL)	CNS(=O)(=O)c1ccc(Nc2c3ccc(N)cc3nc3cc(N)ccc23)cc1	143	–	–	–
2.5 µM	0.25 µM	–	–	CN(C)Cc1ccc(Nc2c3ccccc3nc3cc(N)ccc23)cc1	10	–	–	–
0.75 µM	0.1 µM	–	–	Nc1ccc(Nc2c3ccccc3nc3cc(N)ccc23)cc1	7.5	–	–	–
1.5 µM	0.06 µM	50 µM (≈ 19.8 µg/mL)	> 100 µM	[N-]=[N+]=Nc1ccc2c(Nc3ccc(C(N)=O)cc3)c3ccc(N=[N+]=[N-])cc3nc2c1	25	–	–	–
1.5 µM	0.4 µM	–	–	CNc1ccc(Nc2c3ccccc3nc3ccccc23)cc1	3.8	–	–	–
< 1 µM	0.2 µM	–	–	COc1cc(NS(C)(=O)=O)ccc1Nc1c2ccccc2nc2cc(N)ccc12	< 5	–	–	–
> 20 µM	0.6 µM	–	–	CN(C)C(=O)c1ccc(Nc2c3ccc(N)cc3nc3cc(N)ccc23)cc1	> 33	–	–	–
15 µM	0.3 µM	–	–	Nc1ccc2c(Nc3ccccc3)c3ccc(N)cc3nc2c1	50	–	–	–
< 1 µM	3 µM	–	–	CS(=O)(=O)Nc1ccc(Nc2c3ccccc3nc3ccccc23)cc1	< 0.3	–	–	–
> 20 µM	0.2 µM	–	–	Nc1ccc2c(Nc3ccc(CN4CCCCC4)cc3)c3ccc(N)cc3nc2c1	> 100	–	–	–
0.8 µM	0.1 µM	–	–	COc1cc(NS(C)(=O)=O)ccc1Nc1c2ccc(N)cc2nc2cc(N)ccc12	8	–	–	–
< 1 µM	0.4 µM	–	–	COc1cc(NS(C)(=O)=O)ccc1Nc1c2ccc(N(C)C)cc2nc2cc(N(C)C)ccc12	< 2.5	–	–	–
16 µM	0.6 µM	–	–	CCCCCNCc1ccc(Nc2c3ccc(N)cc3nc3cc(N)ccc23)cc1	27	–	–	–
